The source of these data is publication PMC6016778 (Proceedings of the National Academy of Sciences of the …, 2018).

Data set [1] deals with UVRAG coiled-coil domain. Briefly: ITC.
For data set [2], the target named is Beclin 1 coiled-coil domain (Rattus norvegicus, UniProt Q91XJ1). Briefly: ITC binding of designed peptides to Beclin 1 coiled-coil domain.
The test system of data set [3] is HEK293T cells. Briefly: LC3-II and p62 Western blots after peptide treatment, HEK293T cells. It is filed as cell-based. The settings on record: 3 h. In a few lines: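 HEK293T cells were treated 3 h with peptide or scrambled Tat control at 10 µM (low) or 20 µM (high) in the culture medium, without or with chloroquine. Lysates were Western blotted for LC3-I/LC3-II lipidation and p62 levels.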
(In western blotting, separated proteins are transferred to a membrane and probed.)

Data set [4] has as its target UVRAG coiled-coil domain. Kind of data set: ITC. This is another data set of the same source. A general note: In ITC the heat of successive injections is recorded.
Data set [5] concerns EGFR. Kind of data set: EGFR degradation assay, A549 cells. In kind it is cell-based. The settings on record: n = 3. An outline of the steps: (§1)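 Overexpression arm: cells were transfected with FLAG-UVRAG wild-type or Leu-to-Glu mutants, or vector. Cells were washed in PBS, serum-starved overnight in DMEM, then given DMEM with 20 mM Hepes, 0.2% BSA and 200 ng/mL EGF. Peptide arm: 20 µM peptide or control was added together with EGF. At each time point, 20 µg lysate was immunoblotted for EGFR, normalized to β-actin and to time 0. Three independent experiments, mean ± SEM.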

The test system of data set [6] is HeLa cells stably expressing GFP-LC3. Kind of data set: Confocal imaging of GFP-LC3 puncta in HeLa cells stably expressing GFP-LC3. In kind it is cell-based. The settings on record: HeLa GFP-LC3, 3 h, n = 3. An outline of the steps: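 HeLa cells stably expressing GFP-LC3 were treated 3 h with peptide, scrambled control or water vehicle, with or without 25 µM chloroquine. Cells were imaged by confocal microscopy and GFP-LC3 puncta per cell were counted. Values are mean ± SEM, n = 3.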

Data set [7] deals with HEK293T cells. Kind of data set: MTT cytotoxicity / cell viability, HEK293T cells. It is filed as cell-based. Particulars: 12.5 and 25 µM, 5 h.
For data set [8], the system named is EGFR. Kind of data set: EGFR degradation assay, HEK293T cells. In kind it is cell-based. The settings on record: n = 3. An outline of the steps: as §1
Data set [9] deals with Beclin 1 self-association. Kind of data set: Co-IP of Beclin 1 self-association. The settings on record: HEK293T. It is filed as cell-based. An outline of the steps: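 HEK293T cells co-transfected with GFP- and His-tagged Beclin 1. Peptide (stock 20 mM in water) was added at 20 µM either to the culture medium 6 h after transfection or to the lysate after lysis. A scrambled, unstapled Tat-fused control peptide was used at the same concentration. His-Beclin 1 association was then probed by co-IP.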

The test system of data set [10] is Beclin 1–Atg14L interaction. Kind of data set: Co-IP of Beclin 1–Atg14L interaction, HEK293T. It is filed as cell-based. The settings on record: peptide 20 μM added to cell lysate.
Data set [11] has as its system Beclin 1–UVRAG interaction. Kind of data set: Co-IP of Beclin 1–UVRAG interaction, HEK293T. In kind it is cell-based. Particulars: peptide 20 μM added to cell lysate.
In data set [12] the test system is EGFR. Briefly: EGFR degradation assay, H1975 cells. Particulars: peptide 20 μM, 15 h after EGF, n = 3. In kind it is cell-based. An outline of the steps:
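H1975 cells were serum-starved overnight in DMEM, then stimulated with 200 ng/mL EGF in DMEM with 20 mM Hepes and 0.2% BSA, together with 20 µM peptide or scrambled control. At each time point, 20 µg lysate was immunoblotted for EGFR. EGFR was normalized to β-actin and to time 0, from three independent experiments.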

Another data set deals with A549 cells. Kind of data set: MTT cytotoxicity / cell viability, A549 cells. It is filed as cell-based. The settings on record: 12.5 and 25 µM, 5 h.
Data set [13] has as its system UVRAG coiled-coil domain. It is filed as binding. Particulars: ITC, relative to wild type.
The subject of data set [14] is endogenous Beclin 1; EGFR. Particulars: EGF-stimulated endocytic transport and lysosomal degradation of EGFR; cited from earlier work.

Read-outs that look alike come from different tables or passages of the source. Positions of bridges follow the written chain, without caps; N, C: chain ends. Non-standard residues stand in square brackets, D forms with d. Residues, ends and D or L forms follow the SMILES beside them. R8 = C=CCCCCCC[C@@](C)(N)C(=O)O; S5 = C=CCCC[C@](C)(N)C(=O)O

Sequence of UVRAG coiled-coil domain (Q8K245 whole entry, the tested form may be a part): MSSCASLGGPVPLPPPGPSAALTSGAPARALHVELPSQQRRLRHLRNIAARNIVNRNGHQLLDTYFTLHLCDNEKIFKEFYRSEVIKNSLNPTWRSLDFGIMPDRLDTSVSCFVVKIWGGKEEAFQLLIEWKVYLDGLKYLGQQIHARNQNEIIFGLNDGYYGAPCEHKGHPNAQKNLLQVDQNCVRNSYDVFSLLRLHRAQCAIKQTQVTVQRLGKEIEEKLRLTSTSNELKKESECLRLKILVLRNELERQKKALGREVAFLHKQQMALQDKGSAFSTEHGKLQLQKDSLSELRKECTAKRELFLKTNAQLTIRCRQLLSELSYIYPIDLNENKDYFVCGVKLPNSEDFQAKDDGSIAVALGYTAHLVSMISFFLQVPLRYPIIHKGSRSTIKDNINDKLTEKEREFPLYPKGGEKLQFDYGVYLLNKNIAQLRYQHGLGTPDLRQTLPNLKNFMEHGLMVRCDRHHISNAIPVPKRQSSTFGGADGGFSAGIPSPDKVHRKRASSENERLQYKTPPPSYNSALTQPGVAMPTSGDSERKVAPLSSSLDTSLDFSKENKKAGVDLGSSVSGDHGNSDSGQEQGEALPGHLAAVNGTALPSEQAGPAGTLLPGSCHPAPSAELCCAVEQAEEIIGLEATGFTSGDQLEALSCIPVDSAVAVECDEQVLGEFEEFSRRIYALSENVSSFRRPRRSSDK

What is called Kd is the free concentration of one partner at which half of the binding sites on the other are occupied at equilibrium, for simple one-to-one binding. Lower therefore signals a tighter complex. “Beclin 1 coiled-coil region L210E (from UniProt Q91XJ1 174-264) (domain or fragment)” gave a Kd with UVRAG coiled-coil domain [1] of 10 µM. In other words, the double-digit micromolar range.

For `CC[C@H](C)[C@H](NC(=O)[C@H](CC(C)C)NC(=O)[C@H](CC(C)C)NC(=O)[C@H](CCCNC(=N)N)NC(=O)[C@H](CCCNC(=N)N)NC(=O)[C@H](CCCNC(=N)N)NC(=O)[C@H](CCC(N)=O)NC(=O)[C@H](CCCNC(=N)N)NC(=O)[C@H](CCCNC(=N)N)NC(=O)[C@H](CCCCN)NC(=O)[C@H](CCCCN)NC(=O)[C@H](CCCNC(=N)N)NC(=O)CNC(=O)[C@H](Cc1ccc(O)cc1)NC(C)=O)C(=O)N[C@@H](CO)C(=O)N[C@@H](CCC(=O)O)C(=O)N[C@@H](CC(C)C)C(=O)N[C@]1(C)CCCCCCC=CCCC[C@@](C)(C(=O)N[C@@H](C)C(N)=O)NC(=O)[C@H](CCCNC(=N)N)NC(=O)[C@H](CCC(N)=O)NC(=O)[C@H](CCCCN)NC(=O)[C@H](CCC(=O)O)NC(=O)[C@H](CCCNC(=N)N)NC(=O)[C@H](CC(=O)O)NC1=O` [Tat-SP9] (Ac-YGRKKRRQRRRLLISEL[R8]DREKQR[S5]A-NH2; staple 18-25; N-terminus and C-terminus assumed), the equilibrium dissociation constant (Kd) in data set [2] is roughly 56.2 µM.

On to `CCN(CC)CCCC(C)Nc1ccnc2cc(Cl)ccc12` (stereo not drawn) [CQ, chloroquine, reference compound], for which the “p62 level with CQ treatment” value with HEK293T cells [3] (with CQ, even with Tat-SP4) was “elevated the p62 level”.

“Beclin 1 coiled-coil region R203E (from UniProt Q91XJ1 174-264) (domain or fragment)” yielded a dissociation constant Kd with UVRAG coiled-coil domain [1] of 10 µM.

On to “Beclin 1 coiled-coil domain (from UniProt Q91XJ1 174-264) (domain or fragment)”, for which the Kd is 3 µM with UVRAG coiled-coil domain [1] and 300 nM with UVRAG coiled-coil domain [4].

As for `CC[C@H](C)[C@H](NC(=O)[C@H](CC(C)C)NC(=O)[C@H](CCCNC(=N)N)NC(=O)[C@H](CCCNC(=N)N)NC(=O)[C@H](CCCNC(=N)N)NC(=O)[C@H](CCCNC(=N)N)NC(=O)[C@H](CCC(N)=O)NC(=O)[C@H](CCCNC(=N)N)NC(=O)[C@H](CCCNC(=N)N)NC(=O)[C@H](CCCCN)NC(=O)[C@H](CCCCN)NC(=O)[C@H](CCCNC(=N)N)NC(=O)CNC(=O)[C@H](Cc1ccc(O)cc1)NC(C)=O)C(=O)N[C@@H](CO)C(=O)N[C@@H](CCC(=O)O)C(=O)N[C@@H](CC(C)C)C(=O)N[C@]1(C)CCCCCCC=CCCC[C@@](C)(C(=O)N[C@@H](C)C(N)=O)NC(=O)[C@H](CCCNC(=N)N)NC(=O)[C@H](CCC(N)=O)NC(=O)[C@H](CCCCN)NC(=O)[C@H](CCC(=O)O)NC(=O)[C@H](CCCNC(=N)N)NC(=O)[C@H](CC(=O)O)NC1=O` [Tat-SP4] (Ac-YGRKKRRQRRRRLISEL[R8]DREKQR[S5]A-NH2; staple 18-25), the EGFR remaining in the data set on EGFR [5] (A549, peptide 20 μM, 2 h after EGF) is on record as roughly 75%; in the data set on EGFR [5] (A549, peptide 20 μM, 5 h after EGF) it was roughly 25%; in the data set on EGFR [8] (peptide 20 μM, 60 min post EGF (200 ng/mL)), roughly 30%. For the same molecule, the “increase in GFP-LC3 dot numbers (autophagosomes)” value in data set [6] (absence of CQ) and in data set [6] (presence of 25 μM CQ) was “approximately twofold” in each case. Further, the “increase in LC3-II level” value in the data set with HEK293T cells [3] (10 μM, with CQ, n = 3) is on record as “approximately threefold”; in the data set with HEK293T cells [3] (10 μM, without CQ, n = 3), “approximately twofold”; in the data set with HEK293T cells [3] (20 μM, with CQ, n = 3), “approximately fivefold”; in the data set on HEK293T cells [3] (20 μM, without CQ, n = 3), “approximately threefold”. Besides, the “reduction of p62 level” value in the data set on HEK293T cells [3] (without CQ, n = 3) was roughly 50%. Further, the “cytotoxicity (MTT)” value in the data set on HEK293T cells [7] and in the data set on A549 cells was “negligible cytotoxicity” in each case. This molecule displayed a Kd in data set [2] of roughly 6.8 µM. Besides, the “Beclin 1 self-association (His-Beclin 1 pulled down by GFP-Beclin 1)” value in data set [9] (peptide 20 μM added to cell lysate) is on record as “moderately reduced”; in data set [9] (peptide 20 μM added to cell medium 6 h posttransfection) it was “more prominent”. In addition, in data set [10], the “endogenous Beclin 1 pulled down by Atg14L-GFP” value was “significantly enhanced”. The “endogenous Beclin 1 pulled down by FLAG-UVRAG” value in data set [11] is reported as “significantly more endogenous Beclin 1”. This molecule displayed an EGFR degradation in the data set with EGFR [12] of roughly 50%.

B1: R203E (protein)
chain: DSEQLQRELKELALEEERLIQELEDVEKNEKVVAENLEKVQAEAERLDQEEAQYQREYSEFKRQQLELDDELKSVENQMRYAQMQLDKLKK
In the case of B1, the “reduction of binding affinity of Beclin 1–UVRAG interaction” value in the data set on UVRAG coiled-coil domain [13] was “approximately three- to fivefold”.

B2: L210E (protein)
chain: DSEQLQRELKELALEEERLIQELEDVEKNRKVVAENEEKVQAEAERLDQEEAQYQREYSEFKRQQLELDDELKSVENQMRYAQMQLDKLKK
In the case of B2, in the data set with UVRAG coiled-coil domain [13], the “reduction of binding affinity of Beclin 1–UVRAG interaction” value is “approximately three- to fivefold”.

B3: wild-type UVRAG: wild-type UVRAG (full length Mus musculus in cells; coiled-coil construct in vitro) (protein)
chain: MSASASVGGPVPQPPPGPAAALPPGSAARALHVELPSQQRRLRHLRNIAARNIVNRNGHQLLDTYFTLHLCSTEKIYKEFYRSEVIKNSLNPTWRSLDFGIMPDRLDTSVSCFVVKIWGGKENIYQLLIEWKVCLDGLKYLGQQIHARNQNEIIFGLNDGYYGAPFEHKGYSNAQKTILLQVDQNCVRNSYDVFSLLRLHRAQCAIKQTQVTVQKIGKEIEEKLRLTSTSNELKKKSECLQLKILVLQNELERQKKALGREVALLHKQQIALQDKGSAFSAEHLKLQLQKESLNELRKECTAKRELFLKTNAQLTIRCRQLLSELSYIYPIDLNEHKDYFVCGVKLPNSEDFQAKDDGSIAVALGYTAHLVSMISFFLQVPLRYPIIHKGSRSTIKDNINDKLTEKEREFPLYPKGGEKLQFDYGVYLLNKNIAQLRYQHGLGTPDLRQTLPNLKNFMEHGLMVRCDRHHTSSAIPVPKRQSSIFGGADVGFSGGIPSPDKGHRKRASSENERLQYKTPPPSYNSALAQPVTTVPSMGETERKITSLSSSLDTSLDFSKENKKKGEDLVGSLNGGHANVHPSQEQGEALSGHRATVNGTLLPSEQAGSASVQLPGEFHPVSEAELCCTVEQAEEIIGLEATGFASGDQLEAFNCIPVDSAVAVECDEQVLGEFEEFSRRIYALNENVSSFRRPRRSSDK
modifications: left off: FLAG, end not stated, kept
As for B3, the EGFR remaining is given as roughly 40% in the data set on EGFR [5] (A549, UVRAG overexpression, 3 h after EGF (200 ng/mL)); roughly 5% in the data set on EGFR [5] (A549, UVRAG overexpression, 5 h after EGF (200 ng/mL)); roughly 10% in the data set on EGFR [8] (UVRAG overexpression, 120 min post EGF (200 ng/mL)). In addition, the “endolysosomal trafficking on overexpression” value in data set [14] is “enhanced endolysosomal trafficking”.
